Test results as given in paper PMC2818544 (Bioorganic & medicinal chemistry, 2009).

Tests used:
RmlC and RmlD [1] = biological target: RmlC and RmlD (Mycobacterium tuberculosis, UniProt P9WH09); format: biochemical; settings: read-out: Km of NADPH; cofactor; TDP-KDX at 200 μM
RmlC [2] = biological target: T1, RmlC (Mycobacterium tuberculosis, UniProt P9WH11); assay: 96-well RmlC/RmlD coupled assay, NADPH absorbance at 340 nm; format: biochemical
RmlC [3] = biological target: T1, RmlC; assay: Reversibility of inhibition; format: biochemical; settings: 10 times IC50 pre-incubated 0 or 0.5 hr with 100x RmlC, diluted 100-fold
Summary of the method: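 Test compound incubated 0 or 0.5 hr at 25°C with concentrated RmlC in buffer, then diluted 100-fold. RmlD, TDP-KDX and NADPH were added, and activity was followed as the decrease in NADPH fluorescence (340/460 nm) over 200 min. Controls had no compound, or compound added only after dilution.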

RmlC [4] = biological target: T1, RmlC; assay: Time dependence of the onset of inhibition; format: biochemical; settings: pre-incubation 0, 1, 2 or 3 hr
Summary of the method: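 Test compound came from a 16-point 2-fold serial dilution (2.5 mM top stock) and was diluted in water. It was pre-incubated 0–3 hr with 2x RmlC, RmlD and NADPH in 83.5 mM MOPS. TDP-KDX was then added and NADPH fluorescence followed over 90 min. IC50 came from a 4-parameter logistic fit of percent activity.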

RmlC [5] = biological target: T1, RmlC; assay: Mode of inhibition: TDP-KDX Km; format: biochemical
RmlC and RmlD [6] = format: biochemical, Mycobacterium tuberculosis; settings: read-out: IC50 of the known inhibitor TDP
[7] = Cytotoxicity, CellTiter-Glo luminescence; format: cell-based; settings: human, human aortic endothelial (HAE) cells

T1 sequence (P9WH11 whole entry, looked up): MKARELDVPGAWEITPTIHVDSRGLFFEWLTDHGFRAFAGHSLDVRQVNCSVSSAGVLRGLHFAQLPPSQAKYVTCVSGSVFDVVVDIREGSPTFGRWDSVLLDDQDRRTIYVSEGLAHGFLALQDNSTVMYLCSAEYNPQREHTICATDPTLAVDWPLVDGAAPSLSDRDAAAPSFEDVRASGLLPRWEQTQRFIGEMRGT
Chain of RmlC and RmlD (Mycobacterium tuberculosis, UniProt P9WH09) (P9WH09 whole entry): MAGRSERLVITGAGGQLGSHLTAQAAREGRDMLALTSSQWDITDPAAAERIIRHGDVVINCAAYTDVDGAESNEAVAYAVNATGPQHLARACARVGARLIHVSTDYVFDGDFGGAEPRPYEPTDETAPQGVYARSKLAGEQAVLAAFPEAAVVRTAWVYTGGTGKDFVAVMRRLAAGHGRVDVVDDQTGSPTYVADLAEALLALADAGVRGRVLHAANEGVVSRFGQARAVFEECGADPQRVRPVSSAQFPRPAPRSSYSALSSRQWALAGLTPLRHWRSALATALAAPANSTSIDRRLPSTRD

NC(=O)C1=CN([C@@H]2O[C@H](COP(=O)(O)OP(=O)(O)OC[C@H]3O[C@@H](n4cnc5c(N)ncnc54)[C@H](OP(=O)(O)O)[C@@H]3O)[C@@H](O)[C@H]2O)C=CC1 [NADPH]
Km (RmlC and RmlD [1]): 12 µM

C=CCn1c2ccccc2c2nnc(SCn3c(=O)[nH]c4ccccc43)nc21 [SID 7972845]
fold increase of IC50 relative to 77074 (RmlC [2]): 86 fold

CCn1c2ccccc2c2nnc(SCCCn3c(=O)[nH]c4ccccc43)nc21 [SID 7975595, 1-(3-(5-ethyl-5H-[1,2,4]triazino[5,6-b]indol-3-ylthio)propyl)-1H-benzo[d]imidazol-2(3H)-one]
reversibility of inhibition (RmlC [3]): fully reversible inhibitor
change of IC50 with pre-incubation time (onset of inhibition) (RmlC [4]): No such decrease in IC50 was observed
Ki (RmlC [5]): 0.1 µM
affinity of inhibitor relative to TDP-KDX (Km versus Ki) (RmlC [5]; comparison of Km of TDP-KDX and Ki of inhibitor): approximately 2000 fold
mode of inhibition (RmlC [5]; versus substrate TDP-KDX): classical competitive inhibitor

Cc1cn([C@H]2C[C@H](O)[C@@H](COP(=O)(O)OP(=O)(O)O)O2)c(=O)[nH]c1=O [TDP, reference compound]
IC50 (RmlC and RmlD [6]): 340 µM

O=c1[nH]c2ccccc2n1CCCSc1nnc2c3ccccc3n(Cc3ccccc3)c2n1 [compound 77070]
fold increase of IC50 relative to SID 7975595 (R1 ethyl) (RmlC [2]): approximately 15 fold

CCCn1c2ccccc2c2nnc(SCCCn3c(=O)[nH]c4ccccc43)nc21 [compound 77071]
fold increase of IC50 relative to 77074 (RmlC [2]): 10 fold

COc1cccc2c1C(=O)c1c(O)c3c(c(O)c1C2=O)C[C@@](O)(C(=O)CO)C[C@@H]3O[C@H]1C[C@H](N)[C@H](O)[C@H](C)O1 [doxorubicin]
IC50 at 24 h [7]: ~10 µM
